High-throughput results (PubChem BioAssay)
thrombin 1536: inhibitors of human thrombin; P00734; alpha-thrombin, Boc-VPR-AMC fluorogenic substrate cleavage; inhibition, % at 5 µM; 0.26% of 220,000 active; AID 1046;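 active means inhibition at or above 40%; inactive means inhibition below 40%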;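 further: 0% = enzyme with no compound and 100% = wells without enzyme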
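Assay system: human alpha-thrombin enzyme. Reagent: Boc-VPR-AMC substrate, 15 µM final. Compound dosing: one concentration per compound, 5 µM, with 0.2% DMSO. Incubation: room-temperature reaction. Technique: AMC fluorescence, 355/460 nm. Measure: % inhibition relative to enzyme controls and enzyme-free blanks.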
FXIa inh 1536: blocks human coagulation factor XIa protease activity; P03951; 0.14% of 220,000 active; inhibition, % at 5 µM; purified FXIa, Boc-Glu-Ala-Arg-AMC fluorogenic substrate;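 active means inhibition of at least 40%; inactive means inhibition below 40%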;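 further: fluorescence of freed AMC excited at 355 nm; 0% = enzyme without compound and 100% = no enzyme blank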
Wee1 degr inh: inhibitors of human Wee1 degradation. 1.2% of 220,000 active. AID 1321. reporter increase, % at 5 µM. P30291. HeLa Luc-Wee1K328M stability, luciferase luminescence; 100% = proteasome inhibitor MG132 effect;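 active means activation above the mean of all tested compounds plus 3 SD, set per screening run, cut at about 8.8% in these data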;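 further: cells exposed to compound for 20 h before luminescence read; 0% = DMSO alone and 100% = MG132 at 30 µM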
FXIIa inh: blocks human coagulation factor XIIa protease activity; purified FXIIa, Boc-QGR-AMC fluorogenic substrate, 2 h; inhibition, % at 5 µM; 0.3% of 220,000 active; in the data active means inhibition above about 40%;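 further: 0% = enzyme with no compound and 100% = blank without enzyme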
hK5 inh: inhibitors of human kallikrein 5 | Q9Y337 | recombinant hK5, fluorogenic AMC substrate cleavage | inhibition, % at 5 µM | 0.59% of 210,000 active;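 active means inhibition of 40% or more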;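 further: 0% = enzyme controls without compound and 100% = no-enzyme blanks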
Target sequence (Q9Y337 67-293 limits assumed): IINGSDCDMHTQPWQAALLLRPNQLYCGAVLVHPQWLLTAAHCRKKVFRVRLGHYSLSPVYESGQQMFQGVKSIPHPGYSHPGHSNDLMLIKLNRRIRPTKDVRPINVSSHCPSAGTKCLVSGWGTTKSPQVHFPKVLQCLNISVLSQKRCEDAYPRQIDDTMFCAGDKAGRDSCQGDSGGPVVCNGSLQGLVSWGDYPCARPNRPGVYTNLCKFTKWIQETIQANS
Platelet DG rel: platelet dense granule release activity; human platelet-rich plasma, SFLLRN dense granule ATP release, luminescence; inhibition, %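 (compounds screened at 7.5 µM in platelet-rich plasma)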; 0.22% of 300,000 active;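 active means mean replicate score, as percent of positive control, at or above 50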
An asterisk follows results filed as active; · = no result shown. This is a sample that favours compounds with a hit; in the whole collection about 1.8% have one here.

SMILES	thrombin 1536	FXIa inh 1536	Wee1 degr inh	FXIIa inh	hK5 inh	Platelet DG rel
Cc1cc(C)nc(NC(=O)CSc2nn(-c3ccccc3)c(=S)s2)n1	-3.0	-0.2	-0.5	5.7	-3.2	-5.8
COc1ccc2nc(NC(=O)c3ccoc3C)sc2c1	5.2	-3.9	-0.1	16.1	-2.9	91.4*
Cc1nc2sccn2c(=O)c1S(=O)(=O)NCc1ccccc1	·	·	·	·	·	2.2
CC(=O)c1ccc(NC(=S)NC(=O)c2c(Cl)c(C)nn2C)cc1	-1.2	8.5	-2.6	9.2	-13.2	3.5
Cc1nc2cc(NC(=O)Nc3ccc(N4CCOCC4)cc3)ccc2n1C	4.5	8.4	10.3*	16.7	-7.6	-6.8
CCOC(=O)N1CCN(C(=O)c2ccccc2NC(=O)c2ccc(Br)cc2)CC1	-4.9	-7.1	0.3	-1.0	-9.1	7.7
CS(=O)(=O)c1cnc2c(S(=O)(=O)c3ccccc3)cnn2c1N	2.4	0.8	8.8*	8.3	-0.3	-20.1
O=C1c2ccccc2C(=O)N1c1ccc(S(=O)(=O)N2CCN(c3ccccc3)CC2)cc1	-0.4	-1.3	9.4*	4.8	-20.8	19.2
CC(NC(=O)COC(=O)c1cc(NS(=O)(=O)c2ccc(Cl)c([N+](=O)[O-])c2)ccc1O)C1CC2CCC1C2 (stereo not drawn)	-4.6	4.7	1.7	12.3	-11.5	-4.7
CCOC(=O)Cc1c(C)nc2c(-c3ccc(Cl)cc3)c[nH]n2c1=O	-4.4	-9.6	9.8*	1.4	-18.2	-1.2
CN(CC(=O)Nc1cccc(F)c1)C(=O)c1ccc(COc2ccccc2)o1	·	·	·	·	·	5.2
CN(C(=O)COC(=O)c1nc(Cl)c(Cl)c(Cl)c1Cl)C1CCS(=O)(=O)C1 (stereo not drawn)	2.4	-2.8	6.6	1.9	-5.2	0.0
COc1ccc(N(C(=O)c2ccco2)S(=O)(=O)c2cccc([N+](=O)[O-])c2)cc1	57.5*	19.5	1.0	21.9	-4.8	-9.1
Cc1nn(-c2nc3ccccc3[nH]2)c(N)c1-c1ccc(Cl)cc1	-6.3	-9.4	10.7*	0.0	-10.7	0.8
CC(C)CC(=O)N1CCC(N(CCc2ccccc2)Cc2ccccc2)CC1	·	·	·	·	·	3.8
CC(=O)Nc1ccc(NC(=O)CCn2c(=S)oc3ccccc32)cc1	28.1	26.4	1.9	48.8*	19.1	8.0
CCOC(=O)c1sc(NC(=O)c2sccc2C)cc1C	-1.8	-16.3	4.2	-1.4	-17.2	61.5*
O=C(CN(C(=O)C1CSC(=O)C1)c1cccc(F)c1)NCc1ccc2c(c1)OCO2 (stereo not drawn)	·	·	·	·	·	2.9
COC(=O)c1cccc(NC(=O)CCc2ccccc2)c1	-2.6	8.5	9.4*	14.2	-12.4	-2.7
COc1ccc(C(=O)Oc2cccc(/C=N/NC(N)=S)c2)cc1	-11.2	2.9	-1.0	10.2	-15.4	4.7
COc1cc(CNc2ncn[nH]2)cc(Br)c1OC	6.2	-3.4	-2.9	9.0	71.5*	5.8
Cc1ccc(C)c(NC(=O)CN(C)C(=O)COc2ncnc3sccc23)c1	-12.1	1.7	5.7	6.3	-10.8	19.4
O=S(=O)(c1cccc2nsnc12)N1CCN(C/C=C\c2ccccc2)CC1	-1.7	-6.6	-1.2	10.5	-0.3	-0.6
C=CCNCCOc1ccc(C)cc1[N+](=O)[O-]	-13.1	-2.8	1.5	1.8	2.1	16.1
COCc1ccc(C(=O)N2CCCC(Nc3ccc4c(c3)OCCO4)C2)o1 (stereo not drawn)	·	·	·	·	·	-2.5
SMILES	thrombin 1536	FXIa inh 1536	Wee1 degr inh	FXIIa inh	hK5 inh	Platelet DG rel
CC(C)(C)OC(=O)NC1CCN(S(=O)(=O)c2ccc3c(c2)OCCO3)CC1	·	·	·	·	·	1.1
COC(=O)c1cc(NC(=O)c2ccoc2C)cc(C(=O)OC)c1	0.6	2.0	1.3	4.5	40.5*	-3.4
Cc1ccc(C(=O)Nc2ccc3cn[nH]c3c2)cc1S(=O)(=O)N1CCOCC1	3.0	3.2	9.7*	10.6	·	28.1
c1ccc(-c2noc(-c3cccc4ccccc34)n2)nc1	4.2	4.1	9.1*	6.5	-17.9	3.8
COc1cccc(C2=NOC(C(=O)Nc3cccc(C(C)=O)c3)C2)c1 (stereo not drawn)	-0.3	-0.8	-1.4	14.5	1.3	-14.5
O=C(CCN1C(=O)c2ccc([N+](=O)[O-])cc2C1=O)Nc1ccccc1C(=O)O	-5.2	2.5	1.2	3.9	0.1	17.7
COc1ccc(NC(=O)CSc2nc3ccccc3c(=O)n2CCCN2CCCCC2)c(OC)c1	1.5	27.4	-0.9	11.3	48.7*	2.5
O=C1COc2ccc(C(=O)COC(=O)Cc3ccccc3F)cc2N1	1.8	-6.0	0.0	-0.2	-12.5	15.8
